How the values were obtained:
Assay type in all cases: functional
SNB-75 [1] = experiment: Cytotoxicity against human SNB75 cells assessed as cell growth at 100 nM after 48 hrs by sulforhodamine B assay; settings: SNB-75, 48 h, read-out: Activity
U-251 = experiment: Cytotoxicity against human U251 cells assessed as cell growth at 100 nM after 48 hrs by sulforhodamine B assay; settings: U-251, 48 h, read-out: Activity
T47D = experiment: Cytotoxicity against human T47D cells assessed as cell growth at 10 uM after 48 hrs by sulforhodamine B assay; settings: read-out: Activity
HL-60(TB) = experiment: Cytotoxicity against human HL-60(TB) cells assessed as cell growth at 0.01 uM after 48 hrs by sulforhodamine B assay; settings: HL-60, 48 h, read-out: Activity
How it was run: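 NCI 60-cell panel. Cells are grown in RPMI 1640 with 5% FBS and 2 mM L-glutamine, seeded at 5000–40,000 cells/well according to doubling time, and preincubated 24 h. Time-zero plates are TCA-fixed. Compound from DMSO stock is given at five 10-fold or 1/2-log concentrations for 48 h at 37 °C, 5% CO2. Suspension cells are fixed with 80% TCA (final 16%) and SRB-stained, with absorbance at 515 nm. Percent growth is derived from Tz, control and test readings.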

K562 [2] = experiment: Cytotoxicity against human K562 cells assessed as cell growth at 0.01 uM after 48 hrs by sulforhodamine B assay; settings: K562, 48 h, read-out: Activity
HOP-62 [3] = experiment: Cytotoxicity against human HOP62 cells assessed as cell growth at 1 uM after 48 hrs by sulforhodamine B assay; settings: HOP-62, 48 h, read-out: Activity
M14 [4] = experiment: Cytotoxicity against human M14 cells assessed as cell growth at 10 uM; settings: read-out: Activity
How it was run: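 NCI-60 screen: cells grown in RPMI 1640 with 5% FBS and 2 mM L-glutamine, plated at 5000–40,000 cells/well according to doubling time, and preincubated 24 h at 37 °C, 5% CO2. The single 10 µM dose (DMSO stock) was added, then incubated 48 h. Cells were TCA-fixed and stained with 0.4% SRB, read at 515 nm, and growth % calculated against time-zero and control plates.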

DU-145 = experiment: Cytotoxicity against human DU145 cells assessed as cell growth at 10 uM; settings: read-out: Activity
How it was run: (§1)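 Single-dose NCI-60 screen at 10 µM. Cells were grown in RPMI 1640 with 5% FBS and 2 mM L-glutamine, then treated for 48 h at 37 °C. Protein was measured by SRB staining with absorbance at 515 nm. Percentage growth was recorded, and inhibition percentage was calculated as 100 minus growth percentage.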

NCI-H460 = experiment: Cytotoxicity against human NCI-H460 cells assessed as cell growth at 1 uM after 48 hrs by sulforhodamine B assay; settings: NCI-H460, 48 h, read-out: Activity
M14 [5] = experiment: Cytotoxicity against human M14 cells assessed as cell growth at 1 uM after 48 hrs by sulforhodamine B assay; settings: M14, 48 h, read-out: Activity
MDA-MB-435 [6] = experiment: Cytotoxicity against human MDA-MB-435 cells assessed as cell growth at 1 uM after 48 hrs by sulforhodamine B assay; settings: MDA-MB-435, 48 h, read-out: Activity
SNB-75 [7] = experiment: Cytotoxicity against human SNB75 cells assessed as cell growth at 0.01 uM after 48 hrs by sulforhodamine B assay; settings: SNB-75, 48 h, read-out: Activity
IGROV-1 = experiment: Cytotoxicity against human IGROV1 cells assessed as cell growth at 0.01 uM after 48 hrs by sulforhodamine B assay; settings: IGROV-1, 48 h, read-out: Activity
CAKI-1 = experiment: Cytotoxicity against human Caki1 cells assessed as cell growth at 0.01 uM after 48 hrs by sulforhodamine B assay; settings: CAKI-1, 48 h, read-out: Activity
KM12 = experiment: Cytotoxicity against human KM12 cells assessed as cell growth at 0.001 uM after 48 hrs by sulforhodamine B assay; settings: KM12, 48 h, read-out: Activity
NCI-H322M = experiment: Growth inhibition of human NCI-H322M cells after 48 hrs by sulforhodamine B assay
How it was run: (§2)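 NCI 60-cell screen, five-dose mode. Cells grown in RPMI 1640 with 5% FBS and 2 mM L-glutamine and plated at 5000-40,000 cells/well according to doubling time. After 24 h preincubation, a Tz plate was TCA-fixed. Five concentrations (10-fold or 1/2 log dilutions) were applied for 48 h at 37 °C. SRB staining read at 515 nm. IC50 taken from [(Ti-Tz)/(C-Tz)]×100 = 50.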

HCT-15 = experiment: Growth inhibition of human HCT15 cells after 48 hrs by sulforhodamine B assay; settings: HCT-15, 48 h; how it was run: as §2
SF-539 = experiment: Growth inhibition of human SF539 cells after 48 hrs by sulforhodamine B assay; settings: SF-539, 48 h; how it was run: as §2
Malme-3M = experiment: Growth inhibition of human MALME-3M cells after 48 hrs by sulforhodamine B assay; how it was run: as §2
MDA-MB-435 [8] = experiment: Growth inhibition of human MDA-MB-435 cells after 48 hrs by sulforhodamine B assay; settings: MDA-MB-435, 48 h; how it was run: as §2
MDA-MB-231 = experiment: Cytotoxicity against human MDA-MB-231 cells assessed as cell growth at 0.01 uM after 48 hrs by sulforhodamine B assay; settings: MDA-MB-231, 48 h, read-out: Activity
OVCAR-8 = experiment: Cytotoxicity against human OVCAR8 cells assessed as cell growth at 1 uM after 48 hrs by sulforhodamine B assay; settings: OVCAR-8, 48 h, read-out: Activity
HCT-116 = experiment: Cytotoxicity against human HCT116 cells assessed as cell growth at 10 uM; settings: read-out: Activity; how it was run: as §1
K562 [9] = experiment: Cytotoxicity against human K562 cells assessed as cell growth at 10 uM after 48 hrs by sulforhodamine B assay; settings: K562, 48 h, read-out: Activity
HOP-62 [10] = experiment: Cytotoxicity against human HOP62 cells assessed as cell growth at 10 uM after 48 hrs by sulforhodamine B assay; settings: HOP-62, 48 h, read-out: Activity
HOP-92 = experiment: Cytotoxicity against human HOP92 cells assessed as cell growth at 10 uM after 48 hrs by sulforhodamine B assay; settings: HOP-92, 48 h, read-out: Activity
MDA-MB-435 [11] = experiment: Cytotoxicity against human MDA-MB-435 cells assessed as cell growth at 10 uM after 48 hrs by sulforhodamine B assay; settings: MDA-MB-435, 48 h, read-out: Activity
UACC-257 = experiment: Cytotoxicity against human UACC257 cells assessed as cell growth at 10 uM after 48 hrs by sulforhodamine B assay; settings: UACC-257, 48 h, read-out: Activity
UACC-62 = experiment: Cytotoxicity against human UACC62 cells assessed as cell growth at 10 uM after 48 hrs by sulforhodamine B assay; settings: UACC-62, 48 h, read-out: Activity
[12] = read-out: LC50 (the source's name)

Compound `COc1cc(C)cc(-c2c(-c3ccnc(-c4ccc(N(C)C)cc4)c3)cnn2CC#N)c1` has a growth at 0.1 µM (SNB-75 [1]) of 6%, a growth at 0.1 µM (U-251) of 6% and a growth at 10 µM (T47D) of 6%. It also gave a growth at 0.01 µM (HL-60(TB)) of 52%, a growth at 0.01 µM (K562 [2]) of 34% and a growth at 1 µM (HOP-62 [3]) of 31%. It also gave a growth at 10 µM (M14 [4]) of -17.5%, a growth at 10 µM (DU-145) of 3.17% and a growth at 1 µM (NCI-H460) of -53%. For the same compound, the growth at 1 µM (M14 [5]) was -9%, the growth at 1 µM (MDA-MB-435 [6]) was -29% and the growth at 0.01 µM (SNB-75 [7]) was 65%. For the same compound, the growth at 0.01 µM (IGROV-1) was -3%, the growth at 0.01 µM (CAKI-1) was -6% and the growth at 0.001 µM (KM12) was 95%. The GI50 (NCI-H322M) was 0.331 µM, the TGI (NCI-H322M) was > 100 µM and the CC50 (NCI-H322M; [12]) was > 100 µM. For the same compound, the GI50 (HCT-15) was 0.0766 µM, the TGI (HCT-15) was > 100 µM and the CC50 (HCT-15; [12]) was > 100 µM. The GI50 (SF-539) was 0.127 µM, the CC50 (SF-539; [12]) was > 100 µM and the GI50 (Malme-3M) was 0.0598 µM. For the same compound, the TGI (Malme-3M) was > 100 µM, the CC50 (Malme-3M; [12]) was > 100 µM and the GI50 (MDA-MB-435 [8]) was 0.0226 µM. The TGI (MDA-MB-435 [8]) was 0.0669 µM, the CC50 (MDA-MB-435 [8]; [12]) was > 100 µM and the growth at 0.01 µM (MDA-MB-231) was 88%. The growth at 1 µM (OVCAR-8) was 12%, the growth at 10 µM (HCT-116) was -32.4% and the growth at 10 µM (K562 [9]) was -5%. It also gave a growth at 10 µM (HOP-62 [10]) of 32%, a growth at 10 µM (HOP-92) of -26% and a growth at 10 µM (MDA-MB-435 [11]) of -23%. It also gave a growth at 10 µM (UACC-257) of 18% and a growth at 10 µM (UACC-62) of 16%.

— ChEMBL document CHEMBL1165950, “Design and synthesis of new potent anticancer pyrazoles with high FLT3 kinase inhibitory selectivity” (Bioorg Med Chem, 2010)
